Results on four molecules are retold here after ChEMBL document CHEMBL1138841, “An orally bioavailable, functionally selective inverse agonist at the benzodiazepine site of GABAA alpha5 receptors with cognition enhancing properties” (J Med Chem, 2004).

Data set [1] addresses GABA-A receptor; alpha-3/beta-3/gamma-2 (Homo sapiens) (UniProt P18507+P28472+P34903). Description: In vitro percent efficacy against human gamma-aminobutyric-acid A receptor alpha-3-beta-3-gamma-2 expressed in L(tk-) cells. The data set is classed as cell-based. Put shortly: (§1)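 Whole-cell patch clamp on mouse fibroblast L(tk-) cells stably expressing human αxβ3γ2 receptors. Efficacy is the maximum % modulation of current evoked by a submaximal (EC20) GABA concentration. Mean ± SEM from at least five individually fitted concentration–response curves per subtype.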

Data set [2] has as its target GABA-A receptor; alpha-5/beta-3/gamma-2 (Homo sapiens) (UniProt P18507+P28472+P31644). Description: In vitro percent efficacy against human gamma-aminobutyric-acid A receptor alpha-5-beta-3-gamma-2 expressed in L(tk-) cells. It is filed as cell-based. Put shortly:
as §1

Data set [3] has as its target GABA-A receptor; alpha-1/beta-3/gamma-2 (Homo sapiens) (UniProt P14867+P18507+P28472). As to the kind of experiment: In vitro percent efficacy against human gamma-aminobutyric-acid A receptor alpha-1-beta-3-gamma-2 expressed in L(tk-) cells. It is filed as cell-based. Put shortly: as §1
For data set [4], the target named is GABA-A receptor; alpha-2/beta-3/gamma-2 (Homo sapiens) (UniProt P18507+P28472+P47869). Description: In vitro percent efficacy against human gamma-aminobutyric-acid A receptor alpha-2-beta-3-gamma-2 expressed in L(tk-) cells. The data set is classed as cell-based. A digest of the protocol:
as §1

Data set [5] is described as follows: Oral bioavailability in rat. The note with it: in vivo. It is filed as ADME, organism-based.
The target of data set [6] is T1, GABA-A receptor; alpha-1/beta-3/gamma-2 (Homo sapiens, UniProt P14867+P18507+P28472).
T1 sequence (P14867 whole entry): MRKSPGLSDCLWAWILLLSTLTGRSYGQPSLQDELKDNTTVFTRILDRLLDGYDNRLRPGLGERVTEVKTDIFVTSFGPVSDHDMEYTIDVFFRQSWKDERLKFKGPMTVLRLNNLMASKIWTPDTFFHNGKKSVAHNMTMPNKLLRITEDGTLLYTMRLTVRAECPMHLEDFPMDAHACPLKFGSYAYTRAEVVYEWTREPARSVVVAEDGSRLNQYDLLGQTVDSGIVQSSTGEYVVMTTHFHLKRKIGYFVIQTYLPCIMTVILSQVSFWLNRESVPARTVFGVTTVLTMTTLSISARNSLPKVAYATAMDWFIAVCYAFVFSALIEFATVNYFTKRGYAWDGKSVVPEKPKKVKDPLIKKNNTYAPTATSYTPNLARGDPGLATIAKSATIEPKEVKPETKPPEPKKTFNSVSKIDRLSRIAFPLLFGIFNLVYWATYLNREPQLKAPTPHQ
T1 sequence (P18507 whole entry): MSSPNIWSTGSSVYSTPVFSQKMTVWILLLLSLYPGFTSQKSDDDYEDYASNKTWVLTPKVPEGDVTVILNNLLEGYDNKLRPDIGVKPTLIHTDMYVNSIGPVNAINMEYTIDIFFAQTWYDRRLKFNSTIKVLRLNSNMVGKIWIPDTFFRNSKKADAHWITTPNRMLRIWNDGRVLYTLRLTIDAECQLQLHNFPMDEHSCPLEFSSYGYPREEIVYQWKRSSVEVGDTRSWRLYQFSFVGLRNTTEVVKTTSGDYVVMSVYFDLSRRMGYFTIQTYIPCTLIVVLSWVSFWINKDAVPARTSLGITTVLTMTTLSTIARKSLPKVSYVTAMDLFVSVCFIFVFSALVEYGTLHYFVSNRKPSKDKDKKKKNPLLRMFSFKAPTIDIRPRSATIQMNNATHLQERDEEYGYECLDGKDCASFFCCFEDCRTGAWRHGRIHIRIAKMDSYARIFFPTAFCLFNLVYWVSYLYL
T1 sequence (P28472 whole entry): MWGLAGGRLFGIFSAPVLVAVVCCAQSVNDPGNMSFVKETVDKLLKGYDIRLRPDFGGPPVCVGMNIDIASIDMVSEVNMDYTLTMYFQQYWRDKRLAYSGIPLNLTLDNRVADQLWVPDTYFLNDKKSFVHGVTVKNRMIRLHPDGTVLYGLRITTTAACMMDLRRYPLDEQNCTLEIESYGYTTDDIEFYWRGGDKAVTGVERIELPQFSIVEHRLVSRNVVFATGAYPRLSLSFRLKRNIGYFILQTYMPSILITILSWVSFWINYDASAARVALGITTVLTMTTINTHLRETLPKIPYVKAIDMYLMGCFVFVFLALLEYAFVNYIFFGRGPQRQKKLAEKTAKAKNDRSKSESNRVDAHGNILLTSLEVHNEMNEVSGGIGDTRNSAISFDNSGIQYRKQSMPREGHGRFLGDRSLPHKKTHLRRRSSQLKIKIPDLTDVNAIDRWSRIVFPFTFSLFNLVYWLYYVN
Description: Displacement of [3H]-Ro- 15-1788 from human gamma-aminobutyric-acid GABA-A receptor alpha-1-beta-3-gamma-2 expressed in L(tk-) cells. It is filed as cell-based.

Data set [7] has as its target T2, GABA-A receptor; alpha-2/beta-3/gamma-2 (Homo sapiens, UniProt P18507+P28472+P47869).
T2 sequence (P18507 whole entry): T1 sequence (P18507 whole entry)
T2 sequence (P28472 whole entry): T1 sequence (P28472 whole entry)
T2 sequence (P47869 whole entry): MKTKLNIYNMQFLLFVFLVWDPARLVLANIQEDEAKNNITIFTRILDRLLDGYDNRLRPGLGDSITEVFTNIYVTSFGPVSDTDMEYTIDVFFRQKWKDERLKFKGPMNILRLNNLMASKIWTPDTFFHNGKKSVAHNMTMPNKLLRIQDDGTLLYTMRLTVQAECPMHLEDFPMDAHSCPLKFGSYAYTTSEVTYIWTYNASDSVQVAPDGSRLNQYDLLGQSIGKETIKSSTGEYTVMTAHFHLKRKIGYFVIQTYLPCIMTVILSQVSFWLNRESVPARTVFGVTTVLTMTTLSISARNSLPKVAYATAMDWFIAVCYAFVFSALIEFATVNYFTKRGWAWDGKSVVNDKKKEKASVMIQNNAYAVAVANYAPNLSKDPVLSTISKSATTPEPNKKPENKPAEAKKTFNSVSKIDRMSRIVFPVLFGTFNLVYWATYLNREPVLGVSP
As to the kind of experiment: Displacement of [3H]-Ro- 15-1788 from human gamma-aminobutyric-acid GABA-A receptor alpha-2-beta-3-gamma-2 expressed in L(tk-) cells. It is filed as cell-based.

In data set [8] the target is T3, GABA-A receptor; alpha-3/beta-3/gamma-2 (Homo sapiens, UniProt P18507+P28472+P34903).
T3 sequence (P18507 whole entry): T1 sequence (P18507 whole entry)
T3 sequence (P28472 whole entry): T1 sequence (P28472 whole entry)
T3 sequence (P34903 whole entry): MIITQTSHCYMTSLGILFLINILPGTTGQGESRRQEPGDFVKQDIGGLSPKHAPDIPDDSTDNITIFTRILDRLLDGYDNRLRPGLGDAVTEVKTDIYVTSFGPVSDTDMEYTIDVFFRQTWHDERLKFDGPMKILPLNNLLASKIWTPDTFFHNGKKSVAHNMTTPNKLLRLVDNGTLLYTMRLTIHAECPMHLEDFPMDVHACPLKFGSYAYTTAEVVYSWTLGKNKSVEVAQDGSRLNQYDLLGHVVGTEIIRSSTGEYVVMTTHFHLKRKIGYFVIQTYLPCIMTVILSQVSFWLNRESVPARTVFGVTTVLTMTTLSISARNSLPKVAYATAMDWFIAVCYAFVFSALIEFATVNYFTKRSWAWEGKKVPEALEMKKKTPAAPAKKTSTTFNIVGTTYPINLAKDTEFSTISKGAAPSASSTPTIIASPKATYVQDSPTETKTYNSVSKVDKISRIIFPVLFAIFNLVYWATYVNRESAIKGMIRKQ
As to the kind of experiment: Displacement of [3H]-Ro- 15-1788 from human gamma-aminobutyric-acid GABA-A receptor alpha-3-beta-3-gamma-2 expressed in L(tk-) cells. The data set is classed as cell-based. In general terms: In a radioligand displacement assay an active substance lowers the binding of a labelled ligand.

Data set [9] addresses T4, GABA-A receptor; alpha-5/beta-3/gamma-2 (Homo sapiens, UniProt P18507+P28472+P31644).
T4 sequence (P18507 whole entry): T1 sequence (P18507 whole entry)
T4 sequence (P28472 whole entry): T1 sequence (P28472 whole entry)
T4 sequence (P31644 whole entry): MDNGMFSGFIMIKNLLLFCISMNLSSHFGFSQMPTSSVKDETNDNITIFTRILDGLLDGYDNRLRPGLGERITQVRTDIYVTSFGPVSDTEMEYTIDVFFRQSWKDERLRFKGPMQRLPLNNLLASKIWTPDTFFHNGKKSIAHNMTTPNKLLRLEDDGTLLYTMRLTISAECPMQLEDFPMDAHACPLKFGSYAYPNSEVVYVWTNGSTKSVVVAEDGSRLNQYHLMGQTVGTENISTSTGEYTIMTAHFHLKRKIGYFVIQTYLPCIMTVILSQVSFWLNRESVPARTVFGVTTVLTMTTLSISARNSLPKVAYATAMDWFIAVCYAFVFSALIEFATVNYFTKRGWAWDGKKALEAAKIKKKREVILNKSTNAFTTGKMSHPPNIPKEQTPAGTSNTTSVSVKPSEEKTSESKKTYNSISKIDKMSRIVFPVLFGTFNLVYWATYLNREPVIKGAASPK
As to the kind of experiment: Displacement of [3H]-Ro- 15-1788 from human gamma-aminobutyric-acid GABA-A receptor alpha-5-beta-3-gamma-2 expressed in L(tk-) cells. It is filed as cell-based.

In data set [10] the target is GABA-A receptor; anion channel (Rattus norvegicus) (UniProt O09028+P15431+P18506+P18508+P19969+P20236+P23574+P23576+P28471+P28473+P30191+P62813+P63079+P63138+Q91ZM7+Q9ES14). As to the kind of experiment: Concentration required to occupy 50% of gamma-aminobutyric-acid GABA-A receptor alpha subtype at 0.75 hr after dose. It is filed as protein-complex assay. Put shortly: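 Rats dosed orally in 0.5% Methocel vehicle; occupancy of the benzodiazepine binding site measured 0.75 h postdose by in vivo [3H]Ro 15-1788 binding. Dose giving 50% occupancy read from the dose–occupancy relationship.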

Data set [11] in a line: Oral bioavailability in dog. The note with it: in vivo. The data set is classed as ADME, organism-based, Canis lupus familiaris.
The target in data set [12] is GABA A receptor alpha-4/beta-3/gamma-2 (Homo sapiens, UniProt P18507+P28472+P48169). Description: Binding affinity towards gamma-aminobutyric-acid GABA-A receptor alpha-4-beta-3-gamma-2. It is filed as protein-complex assay.
Chain of GABA A receptor alpha-4/beta-3/gamma-2 (P48169 whole entry, one chain of several): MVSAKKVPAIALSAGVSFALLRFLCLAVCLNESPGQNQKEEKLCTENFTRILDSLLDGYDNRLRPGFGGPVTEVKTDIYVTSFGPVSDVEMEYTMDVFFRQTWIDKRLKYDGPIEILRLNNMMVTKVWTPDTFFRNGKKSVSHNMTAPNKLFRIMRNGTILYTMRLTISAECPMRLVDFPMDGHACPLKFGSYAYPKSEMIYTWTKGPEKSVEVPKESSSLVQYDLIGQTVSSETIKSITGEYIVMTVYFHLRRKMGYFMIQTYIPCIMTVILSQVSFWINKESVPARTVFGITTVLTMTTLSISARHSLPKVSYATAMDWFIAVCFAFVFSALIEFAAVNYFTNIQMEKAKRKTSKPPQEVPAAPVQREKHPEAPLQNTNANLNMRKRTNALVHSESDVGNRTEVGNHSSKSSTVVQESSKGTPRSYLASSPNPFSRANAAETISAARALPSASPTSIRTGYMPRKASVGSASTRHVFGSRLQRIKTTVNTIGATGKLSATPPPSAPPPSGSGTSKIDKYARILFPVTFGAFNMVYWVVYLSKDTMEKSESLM
Data set [13] addresses GABA-A receptor; alpha-6/beta-3/gamma-2 (Homo sapiens, UniProt P18507+P28472+Q16445). As to the kind of experiment: Binding affinity towards gamma-aminobutyric-acid GABA-A receptor alpha-6-beta-3-gamma-2. The data set is classed as protein-complex assay.

A value given as a limit tells only on which side of the number the result lay.

Chain of GABA-A receptor; alpha-6/beta-3/gamma-2 (Q16445 whole entry, one chain of several): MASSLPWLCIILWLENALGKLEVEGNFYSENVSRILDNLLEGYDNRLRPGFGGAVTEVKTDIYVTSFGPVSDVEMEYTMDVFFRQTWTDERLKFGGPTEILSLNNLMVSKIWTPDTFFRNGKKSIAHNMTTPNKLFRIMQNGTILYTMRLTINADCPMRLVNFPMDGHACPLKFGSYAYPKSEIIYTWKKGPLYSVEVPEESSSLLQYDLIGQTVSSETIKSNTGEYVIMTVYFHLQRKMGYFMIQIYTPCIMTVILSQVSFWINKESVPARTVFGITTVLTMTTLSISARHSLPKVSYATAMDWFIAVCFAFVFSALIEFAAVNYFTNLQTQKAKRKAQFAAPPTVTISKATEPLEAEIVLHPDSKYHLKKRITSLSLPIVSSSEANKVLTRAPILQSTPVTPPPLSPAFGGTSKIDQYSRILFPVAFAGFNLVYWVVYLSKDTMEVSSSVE

Take `Cc1cc(-c2nnc3c4ccccc4c(OCc4cn(C)nn4)nn23)no1`: the Efficacy in data set [1] was -7%; in data set [2], -40%; in data set [3] it was -15%; in data set [4], 16%.
As to `CNC1=Nc2ccc(Cl)cc2C(c2ccccc2)=[N+]([O-])C1`, the Efficacy in [1] came to 113%; in data set [3], 100%; in [4], 111%.
For `Cc1cc(-c2nncc3c(C(C)(C)C)c(OCc4ncnn4C)nn23)no1`, the results for the bioavailability in data set [5] and in [11] were 52% and 8%, respectively. The Ki (commonly the equilibrium dissociation constant of an inhibitor or competing ligand from its target) in data set [6] was 0.83 nM; in data set [7] it was 0.85 nM; in data set [8], 0.77 nM; in data set [9] it was 1.4 nM; in [12], 395 nM; in [13], above 4000 nM. The same molecule came in with an Occupancy in [10] of 0.35 mg/kg. The Efficacy in data set [1] was -9%; in data set [2], -55%; in data set [3], -16%; in [4], 6%.
On to `CCc1c(C(=O)OC)ncc2[nH]c3cc(OC)c(OC)cc3c12`, for which the Efficacy is -62% in data set [1], -57% in [2], -71% in [3] and -53% in data set [4].
